Measured values reported in ChEMBL document CHEMBL1123808, “Synthesis of two glucagon antagonists: receptor binding, adenylate cyclase, and effects on blood plasma glucose levels” (J Med Chem, 1987).
Values belong to the molecule of their own block, whether it stands above or below them.

Assays:
[1] = species on record: Rattus norvegicus; test: Compound tested for the inhibition of glucagon-mediated hyperglycemia in rats; format: functional; set-up: scale not given: the % may be the effect or the level left
Method in brief: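 Normal male Wistar rats under pentobarbital, femoral vein and artery catheterised. At time 0, glucagon 1 μg/kg and an excess of analogue were given together in the same 0.5 mL buffer bolus. Plasma glucose followed over 50 min as change from basal. Mean of 4-6 animals.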

[2] = species on record: Rattus norvegicus; test: Ability to displace [125I]glucagon was determined; format: functional
Method in brief: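 Rat liver plasma membranes (male Sprague-Dawley; 50 μg protein/0.5 mL) in Tris-HCl 25 mM pH 7.5 with 1% BSA, incubated with [125I]glucagon (100 000 cpm, 25 fmol) and unlabelled peptide at various concentrations for 10 min at 30 °C. Then iced, filtered and washed, and filter radioactivity counted. Nonspecific binding taken with 1 μM unlabelled glucagon. Triplicates, repeated two or three times. IC50 from displacement curves.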

[3] = species on record: Rattus norvegicus; test: Binding affinity against glucagon receptor was determined in rat by using adenylate cyclase assay; format: functional
[4] = test system: Rattus norvegicus; test: Compound tested for the increase in blood glucose level in rats at a dose of 1 ug/kg in 10 min; format: functional, organism-based
Method in brief: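 Male Wistar rats (250-400 g), fed ad libitum, under pentobarbital (70 mg/kg) at 36-37 °C. Peptide given as a femoral-vein bolus in 0.5 mL NaCl 145 mM/Na2CO3 2 mM/0.25% BSA. Plasma glucose from femoral-artery samples at 0, 2, 5, 10, 20, 30, 40, 50 min, expressed as change from each rat's basal level. Buffer-only controls run. n = 4-6.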

Molecule: CSCC[C@H](NC(=O)[C@H](CC(C)C)NC(=O)[C@H](Cc1c[nH]c2ccccc12)NC(=O)[C@H](CCC(N)=O)NC(=O)[C@@H](NC(=O)[C@H](Cc1ccccc1)NC(=O)[C@H](CCC(=O)O)NC(=O)[C@H](CCC(N)=O)NC(=O)[C@H](C)NC(=O)[C@H](CCCCN)NC(=O)[C@H](CCCCN)NC(=O)[C@H](CO)NC(=O)[C@H](CC(=O)O)NC(=O)[C@H](CC(C)C)NC(=O)[C@H](Cc1ccc(O)cc1)NC(=O)[C@H](CCCNC(=N)N)NC(=O)[C@H](CO)NC(=O)[C@H](Cc1cc(I)c(O)c(I)c1)NC(=O)[C@H](CC(=O)O)NC(=O)[C@H](CO)NC(=O)[C@@H](NC(=O)[C@H](Cc1ccccc1)NC(=O)[C@H](Cc1ccc(O)cc1)NC(=O)[C@@H](Cc1ccccc1)NC(=O)[C@H](CCC(N)=O)NC(=O)[C@H](CO)NC(=O)[C@@H](N)Cc1c[nH]cn1)[C@@H](C)O)C(C)C)C(=O)N[C@@H](CC(N)=O)C(=O)N[C@H](C(=O)O)[C@@H](C)O [listing 1 of 2 here]
- Activity [1]: 50%

- IC50 [2]: 13 nM
Molecule: CSCC[C@H](NC(=O)[C@H](CC(C)C)NC(=O)[C@H](Cc1c[nH]c2ccccc12)NC(=O)[C@H](CCC(N)=O)NC(=O)[C@@H](NC(=O)[C@H](Cc1ccccc1)NC(=O)[C@H](CCC(=O)O)NC(=O)[C@H](CCC(N)=O)NC(=O)[C@H](C)NC(=O)[C@H](CCCCN)NC(=O)[C@H](CCCCN)NC(=O)[C@H](CO)NC(=O)[C@H](CC(=O)O)NC(=O)[C@H](CC(C)C)NC(=O)[C@H](Cc1ccc(O)cc1)NC(=O)[C@H](CCCNC(=N)N)NC(=O)[C@H](CO)NC(=O)[C@H](Cc1cc(I)c(O)c(I)c1)NC(=O)[C@H](CC(=O)O)NC(=O)[C@H](CO)NC(=O)[C@@H](NC(=O)[C@H](Cc1ccccc1)NC(=O)[C@H](Cc1ccc(O)cc1)NC(=O)[C@@H](Cc1ccccc1)NC(=O)[C@H](CCC(N)=O)NC(=O)[C@H](CO)NC(=O)[C@@H](N)Cc1c[nH]cn1)[C@@H](C)O)C(C)C)C(=O)N[C@@H](CC(N)=O)C(=O)N[C@H](C(=O)O)[C@@H](C)O [listing 2 of 2 here]

Molecule: GLUCAGON [listing 1 of 2 here]
- ED50 [3]: 9.6 nM
- Activity [4]: 95.1 mg/dL

Molecule: GLUCAGON [listing 2 of 2 here]
- IC50 [2]: 6.7 nM
